Measured values from ChEMBL document CHEMBL4814038, “Discovery of sertraline and its derivatives able to combat drug-resistant gastric cancer cell via inducing apoptosis” (Bioorg Med Chem Lett, 2021).
Calls of active or inactive are those of the source. The calls are words filed in the database; no cut-off is given here.

What was measured:
SGC-7901 [1] = assay: Antiproliferative activity against cisplatin resistant human SGC-7901 cells assessed as sensitizing activity at 20 uM in presence of cisplatin; format: functional, cell-based
Procedure, shortened: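 Cisplatin-resistant SGC-7901/DDP cells treated with each compound at 20 μM in combination with DDP (15 μM). Sensitizing effect read as inhibition of proliferation.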

SGC-7901 [2] = assay: Antiproliferative activity against cisplatin resistant human SGC-7901 cells assessed as sensitizing activity in presence of cisplatin; format: functional, cell-based
Procedure, shortened: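 Cisplatin-resistant SGC-7901/DDP cells co-treated with DDP (15 μM) and compound over 1.0, 2.0, 4.0, 8.0, 12, 16, 20, 24 μM. IC50 derived from inhibition of proliferation.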

[3] = Effect on PI3K/AKT/mTOR signaling pathway in human SGC-7901 cells assessed as change in total mTOR expression at 8 to 16 uM by Western blotting analysis; format: cell-based; settings: dose 8-16 µM
Procedure, shortened: (§1)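 SGC-7901/DDP cells given DDP (15 μM) alone or with compound at 8 and 16 μM (parent) or 3 and 6 μM (derivatives). PI3K, Akt, mTOR and their phosphorylated forms detected by Western blotting.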

[4] = Effect on PI3K/AKT/mTOR signaling pathway in human SGC-7901 cells assessed as reduction in phosphorylated mTOR expression at 8 to 16 uM by Western blotting analysis; format: cell-based; settings: filed as modulator, dose 8-16 µM; procedure, shortened: as §1
[5] = Effect on PI3K/AKT/mTOR signaling pathway in human SGC-7901 cells assessed as reduction in phosphorylated PI3K expression at 3 to 6 uM by Western blotting analysis; format: cell-based; settings: filed as modulator, dose 3-6 µM; procedure, shortened: as §1
SGC-7901 [6] = assay: Induction of apoptosis in human SGC-7901 cells assessed as viable cells at 8 uM by FITC/PI staining based flow cytometry analysis (reference value: 94.3 %); format: functional; settings: read-out: Activity
SGC-7901 [7] = assay: Induction of apoptosis in human SGC-7901 cells assessed as late apoptotic cells at 8 uM by FITC/PI staining based flow cytometry analysis (reference value: 2.56 %); format: functional
[8] = Effect on PI3K/AKT/mTOR signaling pathway in human SGC-7901 cells assessed as reduction in phosphorylated AKT expression at 8 to 16 uM by Western blotting analysis; format: cell-based; settings: filed as modulator, dose 8-16 µM; procedure, shortened: as §1
[9] = Effect on PI3K/AKT/mTOR signaling pathway in human SGC-7901 cells assessed as change in total AKT expression at 8 to 16 uM by Western blotting analysis; format: cell-based; settings: dose 8-16 µM; procedure, shortened: as §1
SGC-7901 [10] = assay: Induction of apoptosis in human SGC-7901 cells assessed as early apoptotic cells at 8 uM by FITC/PI staining based flow cytometry analysis (reference value: 3.06 %); format: functional
[11] = Effect on PI3K/AKT/mTOR signaling pathway in human SGC-7901 cells assessed as change in total PI3K expression at 8 to 16 uM by Western blotting analysis; format: cell-based; settings: dose 8-16 µM; procedure, shortened: as §1
SGC-7901 [12] = assay: Induction of apoptosis in human SGC-7901 cells assessed as upregulation of cleaved caspase 3 expression level by Western blotting analysis; format: functional, cell-based; settings: dose 3-6 µM
[13] = Effect on PI3K/AKT/mTOR signaling pathway in human SGC-7901 cells assessed as reduction in phosphorylated PI3K expression at 8 to 16 uM by Western blotting analysis; format: cell-based; settings: filed as modulator, dose 8-16 µM; procedure, shortened: as §1
[14] = Effect on PI3K/AKT/mTOR signaling pathway in human SGC-7901 cells assessed as reduction in phosphorylated mTOR expression at 3 to 6 uM by Western blotting analysis; format: cell-based; settings: filed as modulator, dose 3-6 µM; procedure, shortened: as §1
[15] = Effect on PI3K/AKT/mTOR signaling pathway in human SGC-7901 cells assessed as reduction in phosphorylated AKT expression at 3 to 6 uM by Western blotting analysis; format: cell-based; settings: filed as modulator, dose 3-6 µM; procedure, shortened: as §1
SGC-7901 [16] = assay: Induction of apoptosis in human SGC-7901 cells assessed as necrotic cells at 8 uM by FITC/PI staining based flow cytometry analysis (reference value: 0.068 %); format: functional
SGC-7901 [17] = assay: Induction of cell cycle arrest in human SGC-7901 cells assessed as accumulation at G0/G1 phase at 8 to 16 uM by flow cytometry analysis; format: functional, cell-based; settings: dose 8-16 µM
Procedure, shortened: (§2)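 SGC-7901/DDP cells exposed to DDP (15 μM) with compound at 8 and 16 μM (parent) or 3 and 6 μM (derivatives). Cell-cycle distribution measured by flow cytometry, with G0/G1 fraction scored.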

SGC-7901 [18] = assay: Induction of apoptosis in human SGC-7901 cells assessed as late apoptotic cells at 3 uM by FITC/PI staining based flow cytometry analysis (reference value: 2.56 %); format: functional
[19] = Effect on PI3K/AKT/mTOR signaling pathway in human SGC-7901 cells assessed as change in total mTOR expression at 3 to 6 uM by Western blotting analysis; format: cell-based; settings: dose 3-6 µM; procedure, shortened: as §1
SGC-7901 [20] = assay: Induction of apoptosis in human SGC-7901 cells assessed as viable cells at 3 uM by FITC/PI staining based flow cytometry analysis (reference value: 94.3 %); format: functional; settings: read-out: Activity
SGC-7901 [21] = assay: Induction of apoptosis in human SGC-7901 cells assessed as necrotic cells at 3 uM by FITC/PI staining based flow cytometry analysis (reference value: 0.068 %); format: functional
[22] = Effect on PI3K/AKT/mTOR signaling pathway in human SGC-7901 cells assessed as change in total AKT expression at 3 to 6 uM by Western blotting analysis; format: cell-based; settings: dose 3-6 µM; procedure, shortened: as §1
SGC-7901 [23] = assay: Induction of cell cycle arrest in human SGC-7901 cells assessed as accumulation at G0/G1 phase at 3 to 6 uM by flow cytometry analysis; format: functional, cell-based; settings: dose 3-6 µM; procedure, shortened: as §2
SGC-7901 [24] = assay: Induction of apoptosis in human SGC-7901 cells assessed as early apoptotic cells at 3 uM by FITC/PI staining based flow cytometry analysis (reference value: 3.06 %); format: functional
[25] = Effect on PI3K/AKT/mTOR signaling pathway in human SGC-7901 cells assessed as change in total PI3K expression at 3 to 6 uM by Western blotting analysis; format: cell-based; settings: dose 3-6 µM; procedure, shortened: as §1

NCCCCN[C@@H]1CC[C@H](c2ccc(Cl)c(Cl)c2)c2ccccc21 (relative stereo)
Activity (SGC-7901 [1]): Active | IC50 (SGC-7901 [2]): 6.3 µM

COc1cccc(CN[C@@H]2CC[C@@H](c3ccc(Cl)c(Cl)c3)c3ccccc32)c1 (relative stereo)
Activity (SGC-7901 [1]): inactive

NCCCCCCN[C@@H]1CC[C@H](c2ccc(Cl)c(Cl)c2)c2ccccc21 (relative stereo)
Activity (SGC-7901 [1]): Active | IC50 (SGC-7901 [2]): 18.9 µM

Cc1ccc(CN[C@@H]2CC[C@@H](c3ccc(Cl)c(Cl)c3)c3ccccc32)cc1 (relative stereo)
Activity (SGC-7901 [1]): inactive

CN[C@H]1CC[C@@H](c2ccc(Cl)c(Cl)c2)c2ccccc21 [SERTRALINE]
Activity [3]: inactive | Activity [4]: Active | Activity [5]: Active | viability at 8 µM (SGC-7901 [6]): 55.2% | Activity (SGC-7901 [7]): 20.9% | Activity [8]: Active | Activity [9]: inactive | Activity (SGC-7901 [10]): 4.21% | Activity [11]: inactive | Activity (SGC-7901 [12]): Dose-Dependent Effect | Activity [13]: Active | IC50 (SGC-7901 [2]): 18.7 µM | Activity [14]: Active | Activity [15]: Active | Activity (SGC-7901 [16]): 19.7% | Activity (SGC-7901 [17]): Active

Clc1ccc([C@@H]2CC[C@@H](NCc3ccccc3)c3ccccc32)cc1Cl (relative stereo)
Activity (SGC-7901 [1]): Active

NCCN[C@@H]1CC[C@H](c2ccc(Cl)c(Cl)c2)c2ccccc21 (relative stereo)
Activity (SGC-7901 [1]): Active | IC50 (SGC-7901 [2]): 10.7 µM

Clc1ccc([C@H]2CC[C@H](NCCN3CCNCC3)c3ccccc32)cc1Cl (relative stereo)
Activity (SGC-7901 [18]): 41% | Activity [5]: Active | Activity [19]: inactive | Activity (SGC-7901 [12]): Dose-Dependent Effect | Activity (SGC-7901 [1]): Active | viability at 3 µM (SGC-7901 [20]): 34.5% | IC50 (SGC-7901 [2]): 5.2 µM | Activity (SGC-7901 [21]): 20.3% | Activity [14]: Active | Activity [15]: Active | Activity [22]: inactive | Activity (SGC-7901 [23]): Active | Activity (SGC-7901 [24]): 4.06%

NCCCCCCN[C@@H]1CC[C@@H](c2ccc(Cl)c(Cl)c2)c2ccccc21 (relative stereo)
Activity (SGC-7901 [1]): Active | IC50 (SGC-7901 [2]): 11.1 µM

CCCCN[C@@H]1CC[C@@H](c2ccc(Cl)c(Cl)c2)c2ccccc21 (relative stereo)
Activity (SGC-7901 [1]): Active

COc1ccc(CN[C@@H]2CC[C@@H](c3ccc(Cl)c(Cl)c3)c3ccccc32)cc1OC (relative stereo)
Activity (SGC-7901 [1]): inactive

N[C@H]1CC[C@H](c2ccc(Cl)c(Cl)c2)c2ccccc21 (relative stereo)
Activity (SGC-7901 [1]): inactive

CC(C)(C)OC(=O)N1CCN(CCN[C@@H]2CC[C@@H](c3ccc(Cl)c(Cl)c3)c3ccccc32)CC1 (relative stereo)
IC50 (SGC-7901 [2]): 17.1 µM

N[C@@H]1CC[C@H](c2ccc(Cl)c(Cl)c2)c2ccccc21 (relative stereo)
Activity (SGC-7901 [1]): inactive

Clc1ccc(CN[C@@H]2CC[C@@H](c3ccc(Cl)c(Cl)c3)c3ccccc32)cc1Cl (relative stereo)
Activity (SGC-7901 [1]): inactive

COc1ccc(CN[C@@H]2CC[C@@H](c3ccc(Cl)c(Cl)c3)c3ccccc32)cc1 (relative stereo)
Activity (SGC-7901 [1]): Active

NCCN[C@@H]1CC[C@@H](c2ccc(Cl)c(Cl)c2)c2ccccc21 (relative stereo)
Activity (SGC-7901 [1]): Active | IC50 (SGC-7901 [2]): 11 µM

NCCCCN[C@@H]1CC[C@@H](c2ccc(Cl)c(Cl)c2)c2ccccc21 (relative stereo)
Activity (SGC-7901 [18]): 44.6% | Activity [5]: Active | Activity [19]: inactive | Activity [25]: inactive | Activity (SGC-7901 [12]): Dose-Dependent Effect | Activity (SGC-7901 [1]): Active | viability at 3 µM (SGC-7901 [20]): 30.7% | IC50 (SGC-7901 [2]): 6.28 µM | Activity (SGC-7901 [21]): 14.1% | Activity [14]: Active | Activity [15]: Active | Activity (SGC-7901 [23]): Active | Activity (SGC-7901 [24]): 2.67%

Clc1ccc([C@@H]2CC[C@@H](NCc3cccc4ccccc34)c3ccccc32)cc1Cl (relative stereo)
Activity (SGC-7901 [1]): inactive

FC(F)(F)c1cccc(CN[C@@H]2CC[C@@H](c3ccc(Cl)c(Cl)c3)c3ccccc32)c1 (relative stereo)
Activity (SGC-7901 [1]): inactive

O=C(CCCCl)N[C@H]1CC[C@H](c2ccc(Cl)c(Cl)c2)c2ccccc21
Activity (SGC-7901 [1]): inactive

Clc1ccc([C@@H]2CC[C@@H](NCc3ccc4c(c3)OCO4)c3ccccc32)cc1Cl
Activity (SGC-7901 [1]): inactive

CC(=O)N[C@H]1CC[C@H](c2ccc(Cl)c(Cl)c2)c2ccccc21 (relative stereo)
Activity (SGC-7901 [1]): inactive
